# According to ChEMBL document CHEMBL2331184, “The synthesis and SAR of calcitonin gene-related peptide (CGRP) receptor antagonists derived from tyrosine surrogates. Part 2” (Bioorg Med Chem Lett, 2013):
# The source made the active and inactive calls. No cut-off for these calls is given here.
# Legend:
# [1] = Bioavailability in rabbit at 0.6 mg/kg administered intranasally; format: ADME, organism-based, Oryctolagus cuniculus; conditions: in vivo, inhaled or intranasal
# How it was run: (§1)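 Rabbits were dosed intranasally with a spray of a 10 mg/mL aqueous solution of the HCl salt, at 0.6 mg/kg. […] Intranasal bioavailability was derived from these plasma levels.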
# [2] = biological target: T1, Nuclear receptor subfamily 1 group I member 2 (Homo sapiens, UniProt O75469); assay: Activation of PXR (unknown origin)
# T1 sequence (O75469 whole entry): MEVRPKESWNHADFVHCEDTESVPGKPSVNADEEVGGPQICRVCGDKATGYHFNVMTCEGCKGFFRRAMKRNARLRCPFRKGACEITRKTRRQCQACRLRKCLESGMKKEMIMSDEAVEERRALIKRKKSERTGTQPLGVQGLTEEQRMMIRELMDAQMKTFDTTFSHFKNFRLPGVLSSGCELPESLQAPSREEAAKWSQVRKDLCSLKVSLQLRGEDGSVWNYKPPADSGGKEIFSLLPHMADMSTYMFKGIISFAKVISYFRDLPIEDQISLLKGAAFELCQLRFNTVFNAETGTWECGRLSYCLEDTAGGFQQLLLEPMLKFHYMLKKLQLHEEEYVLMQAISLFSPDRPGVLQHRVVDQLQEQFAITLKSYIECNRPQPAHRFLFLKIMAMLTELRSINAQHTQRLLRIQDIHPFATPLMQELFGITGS
# [3] = Aqueous solubility of the compound at pH 4.0 to 6.2; format: physicochemical; conditions: aqueous solution
# Salmonella typhimurium = assay: Genotoxicity in Salmonella typhimurium by Ames test; format: toxicity, organism-based; conditions: salmonella enterica subsp. enterica serovar typhimurium
# [4] = Tmax in rabbit at 0.6 mg/kg administered intranasally; format: ADME, organism-based, Oryctolagus cuniculus; set-up: dose 0.6 mg/kg; conditions: in vivo, inhaled or intranasal; how it was run: as §1
# Cytochrome P450 3A4 [5] = biological target: T2, Cytochrome P450 3A4 (Homo sapiens, UniProt P08684); assay: Inhibition of CYP3A4 (unknown origin) using 7-benzyloxy-resorufin as substrate; format: ADME
# [6] = biological target: T3, Calcitonin gene-related peptide type 1 receptor (Homo sapiens, UniProt O60894+Q16602); assay: Binding affinity to CGRP receptor (unknown origin)
# [7] = biological target: Calcitonin gene-related peptide type 1 receptor (Homo sapiens) (UniProt Q16602); assay: (§2) Antagonist activity at CGRP receptor in human SK-N-MC cells assessed as inhibition of […]-induced cAMP production; format: functional, cell-based
# How it was run: (§3)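 Concentration-dependent inhibition of CGRP-stimulated cAMP production measured in SK-N-MC cells expressing the human CGRP receptor. Value reported as EC50.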
# Cytochrome P450 3A4 [8] = biological target: T2, Cytochrome P450 3A4; assay: (§4) Inhibition of CYP3A4 (unknown origin) using 7-benzyloxy-4-trifluoromethylcoumarin as substrate; format: ADME
# [9] = Reversal of CGRP-induced dilation on human intracranial arteries; format: functional, Artery
# How it was run: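 Ex vivo human intracranial artery rings were mounted between two wire hooks on a force transducer to record tone. Rings were precontracted with 10 mM KCl and fully dilated with 1 nM haCGRP. Dilation was then reversed by cumulative half-log additions of antagonist.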
# [10] = biological target: T3, Calcitonin gene-related peptide type 1 receptor; assay: as §2; format: functional, cell-based; how it was run: as §3
# [11] = Plasma concentration in marmoset at 0.03 g/kg, sc after 105 mins; format: ADME, organism-based, Callithrix jacchus; conditions: 30 mg/kg
# How it was run: (§5)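 Marmosets were anesthetized. Facial blood flow was raised by iv haCGRP (10 µg/kg) given at −30, 15, 60 and 105 min and read by laser Doppler flowmetry. The antagonist (racemate) was given SC at 0 min and compared with vehicle-treated animals, n = 5. Plasma levels were taken at 15, 60 and 105 min.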
# [12] = Plasma concentration in marmoset at 0.03 g/kg, sc after 15 mins; format: ADME, organism-based, Callithrix jacchus; conditions: 30 mg/kg; how it was run: as §5
# Callithrix jacchus = assay: Inhibition of CGRP-induced increases in marmoset facial blood flow at 0.03 g/kg, sc after 60 to 105 mins by doppler flowmetry; format: functional, organism-based; how it was run: as §5
# [13] = Plasma concentration in marmoset at 0.03 g/kg, sc after 60 mins; format: ADME, organism-based, Callithrix jacchus; conditions: 30 mg/kg; how it was run: as §5
# CYP3A4 = CYP3A4 (Homo sapiens, UniProt P08684); assay: as §4; format: ADME; conditions: probe 7-benzyloxy-4-trifluoromethylcoumarin
# Sequence of CYP3A4 (P08684 whole entry): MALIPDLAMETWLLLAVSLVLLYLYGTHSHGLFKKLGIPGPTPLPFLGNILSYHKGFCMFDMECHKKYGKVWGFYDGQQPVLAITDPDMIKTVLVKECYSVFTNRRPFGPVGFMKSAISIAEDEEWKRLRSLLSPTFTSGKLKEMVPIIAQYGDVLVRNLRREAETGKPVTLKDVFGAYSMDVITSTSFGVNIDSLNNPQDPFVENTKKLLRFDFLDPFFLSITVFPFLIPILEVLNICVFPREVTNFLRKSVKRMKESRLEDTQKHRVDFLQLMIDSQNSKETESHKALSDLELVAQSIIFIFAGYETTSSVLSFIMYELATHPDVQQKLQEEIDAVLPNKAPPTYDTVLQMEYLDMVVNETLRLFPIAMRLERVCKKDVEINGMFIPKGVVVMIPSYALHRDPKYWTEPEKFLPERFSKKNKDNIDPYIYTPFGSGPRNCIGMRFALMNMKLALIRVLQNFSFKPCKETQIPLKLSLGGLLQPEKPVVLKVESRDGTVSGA
# Sequence of Calcitonin gene-related peptide type 1 receptor (Homo sapiens) (Q16602 whole entry): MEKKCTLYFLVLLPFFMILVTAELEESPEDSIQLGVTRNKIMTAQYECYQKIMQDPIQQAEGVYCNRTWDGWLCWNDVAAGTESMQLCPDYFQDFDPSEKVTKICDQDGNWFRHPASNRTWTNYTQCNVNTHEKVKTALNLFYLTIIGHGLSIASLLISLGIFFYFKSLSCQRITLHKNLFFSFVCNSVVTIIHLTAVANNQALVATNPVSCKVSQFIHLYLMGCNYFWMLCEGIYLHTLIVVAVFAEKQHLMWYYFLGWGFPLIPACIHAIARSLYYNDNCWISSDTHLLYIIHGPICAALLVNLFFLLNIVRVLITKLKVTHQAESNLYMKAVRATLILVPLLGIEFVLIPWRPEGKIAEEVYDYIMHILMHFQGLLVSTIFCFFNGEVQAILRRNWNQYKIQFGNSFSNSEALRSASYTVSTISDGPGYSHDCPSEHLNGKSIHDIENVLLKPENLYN
# T3 sequence (Q16602 whole entry, one chain of several): as the sequence (Q16602 whole entry) above
# T2 sequence (P08684 whole entry): as the sequence (P08684 whole entry) above
SMILES,IC50 (Cytochrome P450 3A4 [5]) [nM],Ki [6] [nM],inhibition [7],IC50 (Cytochrome P450 3A4 [8]) [nM],further results
Cc1cc(C[C@@H](NC(=O)N2CCC(N3Cc4ccccc4NC3=O)CC2)C(=O)N2CCC(N3CCCCC3)CC2)cc2cn[nH]c12.Cl,,,,,bioavailability [1]: 42%; Activity [2]: Not Active; solubility [3]: 13 mg/mL; Activity (Salmonella typhimurium): Non-toxic; Tmax [4]: 10 min
CC(C)c1cc(CC(NC(=O)N2CCC(N3Cc4ccccc4NC3=O)CC2)C(=O)N2CCC(N3CCCCC3)CC2)cc2cn[nH]c12 (racemic),370,0.22,Active,,
O=C(N[C@H](Cc1cc(Br)c2[nH]c(=O)oc2c1)C(=O)N1CCC(N2CCCCC2)CC1)N1CCC(N2Cc3ccccc3NC2=O)CC1,7200,0.023,Active,> 40000,
O=C(N[C@H](Cc1cc(Cl)c2[nH]c(=O)oc2c1)C(=O)N1CCC(N2CCCCC2)CC1)N1CCC(N2Cc3ccccc3NC2=O)CC1,17000,0.039,Active,> 40000,
Cc1cc(C[C@@H](NC(=O)N2CCC(N3Cc4ccccc4NC3=O)CC2)C(=O)N2CCC(N3CCCCC3)CC2)cc2cn[nH]c12 [listing 1 of 2 here],,0.0073,,,EC50 [9]: 0.05 nM; EC50 [10]: 0.017 nM
O=C(N[C@H](Cc1cc(I)c2[nH]c(=O)oc2c1)C(=O)N1CCC(N2CCCCC2)CC1)N1CCC(N2Cc3ccccc3NC2=O)CC1,5500,0.055,Active,32000,
CCc1cc(CC(NC(=O)N2CCC(N3Cc4ccccc4NC3=O)CC2)C(=O)N2CCC(N3CCCCC3)CC2)cc2cn[nH]c12 (racemic),450,0.005,Active,25000,
Cc1cc(C[C@@H](NC(=O)N2CCC(N3Cc4ccccc4NC3=O)CC2)C(=O)N2CCC(N3CCCCC3)CC2)cc2[nH]nnc12,7300,0.015,,> 40000,
O=C(N[C@H](Cc1cc2oc(=O)[nH]c2cc1Cl)C(=O)N1CCC(N2CCCCC2)CC1)N1CCC(N2Cc3ccccc3NC2=O)CC1,5000,0.28,Active,> 40000,
N#Cc1cc(C[C@@H](NC(=O)N2CCC(N3Cc4ccccc4NC3=O)CC2)C(=O)N2CCC(N3CCCCC3)CC2)cc2oc(=O)[nH]c12,,11,Active,,
Cc1cc(CC(NC(=O)N2CCC(N3Cc4ccccc4NC3=O)CC2)C(=O)N2CCC(N3CCCCC3)CC2)cc2cn[nH]c12 (racemic),,0.012,Active,,concentration at 1.75 h [11]: 11 nM; concentration at 0.25 h [12]: 4.7 nM; inhibition (Callithrix jacchus): Active; concentration at 1 h [13]: 13 nM
O=C(N[C@H](Cc1cc2oc(=O)[nH]c2cc1Br)C(=O)N1CCC(N2CCCCC2)CC1)N1CCC(N2Cc3ccccc3NC2=O)CC1,,0.14,Active,,
CCc1cc(CC(NC(=O)N2CCC(N3Cc4ccccc4NC3=O)CC2)C(=O)N2CCC(N3CCCCC3)CC2)cc2c(C)n[nH]c12 (racemic),6900,0.048,Active,> 40000,
Cc1cc(C[C@H](NC(=O)N2CCC(N3Cc4ccccc4NC3=O)CC2)C(=O)N2CCC(N3CCCCC3)CC2)cc2cn[nH]c12,,27,Active,,
Cc1cc(C[C@@H](NC(=O)N2CCC(N3Cc4ccccc4NC3=O)CC2)C(=O)N2CCC(N3CCCCC3)CC2)cc2cn[nH]c12 [listing 2 of 2 here],,,Active,,
O=C(N[C@H](Cc1ccc2[nH]ncc2c1)C(=O)N1CCC(N2CCCCC2)CC1)N1CCC(N2Cc3ccccc3NC2=O)CC1,,,Active,,EC50 [9]: 1.2 nM; IC50 (CYP3A4): > 40000 nM
Cc1cc(C[C@@H](NC(=O)N2CCC(N3Cc4ccccc4NC3=O)CC2)C(=O)N2CCC(N3CCCCC3)CC2)c(Cl)c2cn[nH]c12,1600,0.032,Active,3500,
O=C(NC(Cc1cc(Cl)c2[nH]ncc2c1)C(=O)N1CCC(N2CCCCC2)CC1)N1CCC(N2Cc3ccccc3NC2=O)CC1 (racemic),180,0.011,Active,13000,
Cc1cc(C[C@@H](NC(=O)N2CCC(N3Cc4ccccc4NC3=O)CC2)C(=O)N2CCC(N3CCCCC3)CC2)cc2nn[nH]c12,,,Active,,
